An excerpt weighted towards active compounds, which were near 2% of everything screened.
ARFGAP1 inhibitor: inhibitors of rat ARFGAP1 GAP activity, primary screen, biochemical, fluorescence polarization, GDP tracer; ADP-ribosylation factor GTPase-activating protein 1 (Rattus norvegicus), Q62848; Arfgap1-stimulated ARF1 GTP hydrolysis, GDP FP detection; inhibition, % at 16.5 µM; 0.26% of 360,000 active;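 active = inhibition above a per-plate limit, mean inhibition of low control wells plus 3 SD, cut at about 25% in these data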;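 also: 0% = DMSO wells with enzyme and 100% = wells lacking Arfgap1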
Target sequence (Q62848 1-136 limits assumed): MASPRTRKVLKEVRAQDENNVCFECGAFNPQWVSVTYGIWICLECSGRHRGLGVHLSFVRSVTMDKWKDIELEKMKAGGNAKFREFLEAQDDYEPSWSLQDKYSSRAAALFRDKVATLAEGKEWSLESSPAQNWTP
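Material: truncated rat Arfgap1 GAP domain; Incubation: compound-enzyme preincubation 20 min, reaction 120 min, detection 60 min, 25 °C; Read-out: percent inhibition of Arfgap1-stimulated GTP hydrolysis; Technique: FP, GDP Alexa 633 tracer displaced from anti-GDP antibody, 620/688 nm; Controls: No-Arfgap1 wells (100%) versus DMSO full-reaction wells (0%); Replication: single well per compound.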
LEDGF integ inh: blockers of LEDGF/p75-dependent integrase strand transfer – biochemical, TR-FRET, high throughput, primary screen; HIV-1 integrase (with human LEDGF/p75); TR-FRET IN-LEDGF/p75 DNA integration, Eu/Cy5; inhibition, % at 3.7 µM; 0.64% of 370,000 active;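 active = inhibition above the screen-wide mean plus 3 SD, cut at about 13% in these data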;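 also: signal is the Cy5 over europium emission ratio at 671 and 618 nm; 0% = plate median of compound wells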
TDP2 absorb: human TDP2 enzyme inhibitors, primary screen, biochemical, epi absorbance, recombinant enzyme; Tyrosyl-DNA phosphodiesterase 2 (Homo sapiens), O95551; T5PNP hydrolysis, p-nitrophenol absorbance 415 nm; inhibition, % at 12.8 µM; 0.34% of 370,000 active; AID 720702, 2013;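 active = inhibition above the mean of all tested compounds plus 3 SD, set per campaign, cut at about 25% in these data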;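 also: 0% = DMSO with enzyme and 100% = buffer with substrate but no TDP2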
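Assay system: Recombinant human TDP2 | Quantity: 120 nM TDP2 per well | Incubation: 2 h at 37 °C | Signal: Epi absorbance | Evaluation: Percent inhibition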
UHRF1 MBD2 ctr: UHRF1 methylated DNA binding inhibitors, primary screen, counter-screen for MBD2 inhibitor project, biochemical, TR-FRET, human UHRF1, single concentration. UHRF1 binding to methylated oligo. E3 ubiquitin-protein ligase UHRF1 (Homo sapiens), Q96T88. 0.75% of 370,000 active. inhibition, % at 4.4 µM; in the data active = inhibition above about 21%;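 also: UHRF1 SRA domain binding a hemimethylated CpG hairpin DNA probe; 0% = median of test compound wells and 100% = reference inhibitor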
ASAP1 GAP inh: inhibitors of human ASAP1 ArfGAP activity, primary screen, biochemical, fluorescence polarization | Arf-GAP with SH3 domain, ANK repeat and PH domain-containing protein 1 (Homo sapiens), … | ASAP1-stimulated ARF1 GTP hydrolysis, GDP FP detection | inhibition, % at 16.5 µM | 0.19% of 360,000 active | AID 624377, 2012; in the data active = inhibition above about 25%;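 also: 0% = vehicle with enzyme and substrate and 100% = no enzyme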
MBD2 DNA inh: inhibitors of MBD2 binding to methylated DNA, primary screen, biochemical, TR-FRET, DNA-binding domain, human | 0.31% of 370,000 active | MBD2 binding to methylated oligonucleotide | AID 686964, 2013 | inhibition, % at 4.4 µM; in the data active = inhibition above about 13%
Target sequence (Q9UBB5 whole entry, looked up, the tested form may be a part): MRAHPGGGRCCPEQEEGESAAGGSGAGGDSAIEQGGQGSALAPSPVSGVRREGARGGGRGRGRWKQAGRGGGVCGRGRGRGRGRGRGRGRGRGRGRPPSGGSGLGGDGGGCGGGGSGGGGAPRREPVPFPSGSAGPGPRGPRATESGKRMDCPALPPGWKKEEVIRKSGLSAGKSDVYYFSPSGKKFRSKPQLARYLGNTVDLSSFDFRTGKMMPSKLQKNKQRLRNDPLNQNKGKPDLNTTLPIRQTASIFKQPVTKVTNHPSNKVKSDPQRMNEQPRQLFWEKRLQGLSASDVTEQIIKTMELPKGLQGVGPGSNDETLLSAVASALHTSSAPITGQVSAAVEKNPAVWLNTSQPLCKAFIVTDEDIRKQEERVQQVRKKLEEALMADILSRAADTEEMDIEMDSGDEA
IN multimer up: HIV-1 IN multimer formation enhancers, counter-screen for LEDGF/p75 integration inhibitor project, biochemical, TR-FRET | shares compounds with LEDGF integ inh | TR-FRET HIV-1 integrase multimerization | activation, % at 7.7 µM | 17% of 2,000 active | AID 1053131, 2014; in the data active = activation above about 8.9%
TR-FRET interf: TR-FRET optical interference artefacts, confirmation, artefact control for LEDGF/p75-dependent integration inhibitor project, biochemical, HIV-1 IN multimerization | 2,000 tested, under 10 active | inhibition, % at 7.7 µM | TR-FRET optical interference counterscreen | shares compounds with LEDGF integ inh | AID 1053135, 2014;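 active = inhibition above the mean over all tested compounds plus 3 SD, which no compound reached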;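 also: 0% = integrase with antibodies and DMSO and 100% = antibodies without integrase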
IN-LEDGF confirm: inhibitors of HIV-1 IN-LEDGF/p75 DNA integration, confirmation, biochemical, TR-FRET | AID 1053136, 2014 | inhibition, % at 3.7 µM | TR-FRET LEDGF/p75-dependent HIV-1 integration | 36% of 2,000 active | shares compounds with LEDGF integ inh; in the data active = inhibition above about 14%
The depositor's hits bear a star; nt = no result shown.

SMILES	ARFGAP1 inhibitor	LEDGF integ inh	TDP2 absorb	UHRF1 MBD2 ctr	ASAP1 GAP inh	MBD2 DNA inh	IN multimer up	TR-FRET interf	IN-LEDGF confirm
O=C(NC1CCCCN(Cc2ccc(Cl)cc2)C1=O)c1cc(-c2ccccc2)no1 (centres undefined)	nt	1	10	0	nt	0	nt	nt	nt
O=C(Cc1ccc(Br)cc1)NNC(=O)c1cccs1	9	14*	4	-2	7	3	0	0	0
O=C(NC1CCCCN(Cc2cccc(Cl)c2)C1=O)c1cccs1 (centres undefined)	nt	4	-9	9	nt	3	nt	nt	nt
CCOC(=O)N1CCN(C(=O)C[C@@H]2C(=O)N3CCCC4=C3[C@@]2(C(=O)OC)CCCC4)CC1	nt	0	6	-2	nt	-3	nt	nt	nt
Cc1cc(-c2n[nH]c(=S)n2/N=C/c2cccs2)n[nH]1	2	38*	8	-1	-14	3	2	-8	1
O=C(COC(=O)c1ccccc1)NC12CC3CC(CC(C3)C1)C2	-4	-2	-9	0	-5	-4	nt	nt	nt
CC(C)c1ccc(/C=C/C(=O)NCCCc2ccccc2)cc1	9	76*	-16	-4	-6	-2	3	-15	-1
CCc1nc(NCc2cccs2)c2nnn(Cc3ccccc3)c2n1	-1	16*	3	-2	18	3	0	-1	8
Cc1cc(=O)oc2cc3c(cc12)OCO3	-3	4	-2	0	-14	2	nt	nt	nt
CN(CC(=O)Nc1c(Cl)cccc1Cl)C(=O)CNC(=O)c1ccc2c(c1)OCO2	6	2	6	-1	-1	1	nt	nt	nt
CCOC(=O)c1c(C)n(C)c2ccc(OC)c(NC(=O)CN3CCCCC3)c12	6	0	-6	2	4	0	nt	nt	nt
O=c1c(O)c(-c2ccc(O)c(O)c2)oc2cc(O)ccc12	23	79*	3	0	8	0	39*	-198	92*
CCc1nc2c(OCC3COc4ccccc4O3)cccn2c1N(C)C(=O)c1cccc(OC)c1 (centres undefined)	7	20*	-5	-1	-2	3	1	-6	0
COc1cccc(=O)c2c(C)n(-c3ccc(C(=O)O)cc3)c(C)c12	-8	17*	19	16	-2	3	4	-14	23*
CCc1ccc(Nc2n[n+](C)c(-c3ccncc3)s2)cc1	14	42*	-2	-2	4	-2	0	2	-6
O=c1c(Br)ccc(Br)cc1Br	-9	15*	4	-1	-7	4	2	-8	30*
c1ccn(-c2ccc(-c3noc(CCc4ccncc4)n3)cc2)c1	nt	5	3	-1	nt	-7	nt	nt	nt
CC(C)CNS(=O)(=O)/C=C/c1ccccc1CNC(=O)OC(C)(C)C	nt	7	-8	2	nt	0	nt	nt	nt
O=C(O)c1cccc(Cl)n1	4	83*	4	0	-15	-4	2	-8	-4
CC1CCN(C(=O)c2[nH]cnc2C(=O)NC2CCN(C(=O)OC(C)(C)C)CC2)CC1	1	17*	2	2	7	4	-1	5	-1
CCOc1ccc2c(c1)C(C)=CC(C)(C)N2C(=O)Nc1ccccc1F	11	22*	34*	-2	0	-14	4	-21	1
COc1ccc(C2Nc3ccccc3C(=O)N2Cc2ccco2)cc1COc1c(C)cc(NC(C)=O)cc1C (centres undefined)	nt	2	-13	2	nt	0	nt	nt	nt
CC(C)C[C@H](NC1(C(=O)NCCc2c[nH]c3ccccc23)CCOCC1)C(=O)NCCCc1ccccc1	nt	-6	4	3	nt	5	nt	nt	nt
O=C(CN(CCc1ccccc1)S(=O)(=O)c1cccs1)N1CCOCC1	nt	-2	5	2	nt	1	nt	nt	nt
COc1ccc2nc(N3CCCCC3)c(/C=C3\SC(=S)NC3=O)cc2c1	-1	-1	19	-2	-8	-1	nt	nt	nt
SMILES	ARFGAP1 inhibitor	LEDGF integ inh	TDP2 absorb	UHRF1 MBD2 ctr	ASAP1 GAP inh	MBD2 DNA inh	IN multimer up	TR-FRET interf	IN-LEDGF confirm
CCOc1ccc(/C=c2\sc3nc(-c4ccco4)nn3c2=O)cc1OCC	7	16*	-4	39*	1	9	1	-4	6
O=C(Nc1nc(-c2ccco2)c(-c2ccco2)s1)C1CCC1	2	17*	7	7	-12	4	2	-9	21*
N#Cc1ccsc1NC(=O)CN1CCN(S(=O)(=O)c2ccccc2C(F)(F)F)CC1	-2	79*	0	-1	-5	1	1	-7	2
CC(O)CC(=O)OC[C@]12CC[C@H]3[C@@](C)(CC[C@H]4C(C)(C)CCC[C@]34C)[C@@H]1CC(C1=CC(=O)OC1O)O2 (some centres undefined)	-15	23*	-1	0	-5	1	0	2	41*
COC(=O)C1CN(Cc2ccc(OC)cc2)CCS(=O)(=O)N1Cc1cn(Cc2ccc(F)cc2)nn1 (centres undefined)	nt	-2	-1	15	nt	3	nt	nt	nt
CC(C)CNC(=O)C1CSCCS(=O)(=O)N1Cc1ccccc1 (centres undefined)	nt	0	8	0	nt	1	nt	nt	nt
COc1ccc(-c2csc(NC(=O)COc3ccc(N(C)S(=O)(=O)c4ccc(C)cc4)cc3)n2)cc1	-7	1	3	-1	1	-5	nt	nt	nt
Cc1cc(=O)c2c(O)c(O)ccc2o1	-22	14*	-8	11	0	0	9.6*	-34	9
